Test results published in ChEMBL document CHEMBL3351347, “Eight pairs of epimeric triterpenoids involving a characteristic spiro-E/F ring from Abies faxoniana” (J Nat Prod, 2015).
The source made the active and inactive calls. The rule behind the calls is not given here.

Legend:
[1] = Cytotoxicity against human HuH7 cells after 24 hrs by MTT assay; assay type: functional, cell-based; conditions: Huh-7, 24 h
Procedure, shortened: (§1)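 Cells grown in DMEM with 10% FBS, penicillin/streptomycin at 37 °C, 5% CO2. […] MTT (5 mg/mL solution) added for 2−4 h at 37 °C, formazan dissolved in DMSO, absorbance read at 570 nm. Viability = mean OD of treated wells / DMSO-control OD; IC50 from viability.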

SMMC-7721 = experiment: Cytotoxicity against human SMMC7721 cells after 24 hrs by MTT assay; assay type: functional, cell-based; conditions: SMMC-7721, 24 h; procedure, shortened: as §1
[2] = Cytotoxicity against human QSG7701 cells after 24 hrs by MTT assay; assay type: cell-based; conditions: QSG7701, 24 h; procedure, shortened: as §1
HepG2 = experiment: Cytotoxicity against human HepG2 cells after 24 hrs by MTT assay; assay type: functional, cell-based; conditions: HepG2, 24 h
Procedure, shortened: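 Cells grown in DMEM with 10% FBS, penicillin/streptomycin at 37 °C, 5% CO2. MTT (5 mg/mL solution) added for 2−4 h at 37 °C, formazan dissolved in DMSO, absorbance read at 570 nm. Viability = mean OD of treated wells / DMSO-control OD; IC50 from viability.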

Huh-7 [3] = experiment: Induction of intracellular ROS production in human HuH7 cells at 5 to 20 uM after 24 hrs by carboxy-H2DCFDA staining based flow cytometry; assay type: functional, cell-based
Procedure, shortened: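 Huh7 exposed 24 h to 5, 10, 20 μM, harvested, PBS-washed, then loaded in DMEM with 10 μM carboxy-H2DCFDA for 30 min at 37 °C. Washed again; fluorescence measured by flow cytometry as an index of intracellular ROS.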

Huh-7 [4] = experiment: Induction of cell cycle arrest in human HuH7 cells assessed as increase in accumulation at G2/M phase at 5 to 20 uM after 24 hrs by propidium iodide staining based flow cytometry; assay type: functional
Procedure, shortened: (§2)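 Huh7 exposed 24 h to 5, 10, 20 μM. Cells washed in PBS with 2% FBS, then 3 × 10^5 cells/mL fixed overnight in cold absolute EtOH at 4 °C. After two PBS washes, stained with PI solution (3.8 mM sodium citrate, 20 μg/mL PI in PBS) plus RNase A, 30 min at room temperature in the dark. DNA content read by flow cytometry; means ± SEM, three independent experiments.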

Huh-7 [5] = experiment: Induction of intracellular ROS production in human HuH7 cells at 20 uM pre-treated with 10 mM ROS scavenger NAC measured after 24 hrs post dose by carboxy-H2DCFDA staining based flow cytometry
Huh-7 [6] = experiment: Induction of cell cycle arrest in human HuH7 cells assessed as reduction in accumulation at G0/G1 phase at 5 to 20 uM after 24 hrs by propidium iodide staining based flow cytometry; assay type: functional; procedure, shortened: as §2
Huh-7 [7] = experiment: Induction of apoptosis in human HuH7 cells at 5 to 20 uM after 24 hrs by annexin V-FITC and propidium iodide double staining based flow cytometry; assay type: functional, cell-based
Procedure, shortened: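 Huh7 exposed 24 h to 5, 10, 20 μM, then collected, PBS-washed and resuspended in binding buffer with annexin V-FITC (10 μg/mL) for 10 min in the dark. PI (20 μg/mL) added, samples read by flow cytometry immediately. Means ± SEM, three independent experiments.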

Huh-7 [8] = experiment: Induction of cell cycle arrest in human HuH7 cells assessed as reduction in accumulation at S phase at 5 to 20 uM after 24 hrs by propidium iodide staining based flow cytometry; assay type: functional; procedure, shortened: as §2

Compound | IC50 [1] | IC50 (SMMC-7721) | IC50 [2] | IC50 (HepG2) | Activity (Huh-7 [3]) | Activity (Huh-7 [4]) | Activity (Huh-7 [5]) | Activity (Huh-7 [6]) | Activity (Huh-7 [7]) | Activity (Huh-7 [8])
C[C@@H]1C[C@]2(C[C@@H](C)[C@@]3(CC[C@@]4(C)[C@H]5CC[C@H]6C(C)(C)C(=O)CC[C@]6(C)[C@@H]5CC[C@@]43C)O2)OC1=O | 18.4 µM | 28.3 µM | > 50 µM | > 50 µM | – | – | – | – | – | –
C[C@@H]1C[C@@]2(C[C@@H](C)[C@@]3(CC[C@]4(C)[C@]3(C)CC[C@@]35O[C@@]43[C@@H](OC(=O)Cc3ccccc3)C[C@H]3C(C)(C)C(=O)CC[C@@]35C)O2)OC1=O | > 50 µM | > 50 µM | > 50 µM | > 50 µM | – | – | – | – | – | –
C[C@@H]1C[C@@]2(C[C@@H](C)[C@@]3(CC[C@@]4(C)C(=O)[C@@]5(CC[C@@]43C)[C@@H](O)C[C@H]3C(C)(C)C(=O)CC[C@@]35C)O2)OC1=O | 12.3 µM | 10.1 µM | 8.2 µM | 15.4 µM | – | – | – | – | – | –
C[C@@H]1C[C@@]2(C[C@@H](C)[C@@]3(CC[C@@]4(C)C5=C(C(=O)C[C@@]43C)[C@@]3(C)CCC(=O)C(C)(C)[C@@H]3CC5)O2)OC1=O | > 50 µM | > 50 µM | 26.8 µM | 31.2 µM | – | – | – | – | – | –
C/C(=C/CC[C@@H](C)[C@H]1CC[C@@]2(C)C3=CC[C@H]4C(C)(C)[C@@H](O)CC[C@]4(C)[C@@H]3CC[C@]12C)C(=O)O | > 50 µM | > 50 µM | > 50 µM | > 50 µM | – | – | – | – | – | –
C[C@@H]1C[C@]2(C[C@@H](C)[C@@]3(CC[C@@]4(C)C5=CC[C@H]6C(C)(C)[C@H](O)CC[C@]6(C)[C@@H]5CC[C@@]43C)O2)OC1=O | 16.4 µM | 19.1 µM | 17.6 µM | > 50 µM | – | – | – | – | – | –
CC(=O)O[C@@H]1CC[C@]23C[C@@]24CC[C@@]2(C)[C@@](C)(CC[C@]25O[C@@]2(C[C@@H](C)C(=O)O2)C[C@H]5C)[C@H]4CC[C@H]3C1(C)C | 7.5 µM | 10.7 µM | > 50 µM | 9.8 µM | Active | Active | inactive | Active | Dose-dependent effect | Active
C[C@@H]1C[C@@]2(C[C@@H](C)[C@@]3(CC[C@@]4(C)C5=CC[C@H]6C(C)(C)[C@H](O)CC[C@]6(C)[C@@H]5CC[C@@]43C)O2)OC1=O | 16.4 µM | 19.1 µM | 17.6 µM | > 50 µM | – | – | – | – | – | –
C[C@H](CC(=O)C[C@@H](C)[C@]1(C)CC=C2C3=CC[C@H]4C(C)(C)[C@H](O)CC[C@]4(C)[C@@H]3CC[C@]21C)C(=O)O | > 50 µM | > 50 µM | 42.4 µM | > 50 µM | – | – | – | – | – | –
CC(=O)O[C@@H]1CC[C@]23C[C@@]24CC[C@@]2(C)[C@@](C)(CC[C@]25O[C@]2(C[C@@H](C)C(=O)O2)C[C@H]5C)[C@H]4CC[C@H]3C1(C)C | 7.5 µM | 10.7 µM | > 50 µM | 9.8 µM | Active | Active | inactive | Active | Dose-dependent effect | Active
C[C@@H]1C[C@@H](C[C@@H](C)[C@@]2(O)CC[C@@]3(C)C4=C(CC[C@@]32C)[C@@]2(C)CCC(=O)C(C)(C)[C@@H]2CC4)OC1=O | 40.1 µM | 34.6 µM | 37 µM | > 50 µM | – | – | – | – | – | –
CC1=CC(O)(C[C@@H](C)C2=CC[C@@]3(C)C4=C(CC[C@]23C)[C@@]2(C)CCC(=O)C(C)(C)[C@@H]2CC4)OC1=O (some centres not stated) [NEOABIESLACTONE E] | 20.9 µM | 13.4 µM | 10.1 µM | 16.7 µM | – | – | – | – | – | –
COc1cccc2c1C(=O)c1c(O)c3c(c(O)c1C2=O)C[C@@](O)(C(=O)CO)C[C@@H]3O[C@H]1C[C@H](N)[C@H](O)[C@H](C)O1 [DOXORUBICIN] | 0.7 µM | 0.3 µM | 2.9 µM | – | – | – | – | – | – | –
CO[C@@H]1CC[C@@]2(C)[C@@H](C[C@H](O)[C@@]23CC[C@]2(C)[C@@H]([C@H](C)C[C@@H]4C=C(C)C(=O)O4)CC[C@@]2(C)C3=O)C1(C)C | 35.1 µM | > 50 µM | > 50 µM | 20.6 µM | – | – | – | – | – | –
C[C@@H]1C[C@]2(C[C@@H](C)[C@@]3(CC[C@@]4(C)C5=C(C(=O)C[C@@]43C)[C@@]3(C)CCC(=O)C(C)(C)[C@@H]3CC5)O2)OC1=O | > 50 µM | > 50 µM | 26.8 µM | 31.2 µM | – | – | – | – | – | –
C[C@@H]1C[C@@]2(C[C@@H](C)[C@@]3(CC[C@@]4(C)[C@H]5CC[C@H]6C(C)(C)C(=O)CC[C@]6(C)[C@@H]5CC[C@@]43C)O2)OC1=O | 18.4 µM | 28.3 µM | > 50 µM | > 50 µM | – | – | – | – | – | –
C[C@@H]1C[C@]2(C[C@@H](C)[C@@]3(CC[C@@]4(C)[C@H]5CC[C@H]6C(C)(C)[C@H](O)CC[C@@]67C[C@]57CC[C@@]43C)O2)OC1=O | 16 µM | 25.2 µM | > 50 µM | 21.1 µM | – | – | – | – | – | –
C[C@@H]1C[C@@]2(C[C@@H](C)[C@@]3(CC[C@@]4(C)C5=CC[C@H]6C(C)(C)C(=O)CC[C@]6(C)[C@@H]5CC[C@@]43C)O2)OC1=O | 13.5 µM | 20.7 µM | 15.5 µM | 14.1 µM | – | – | – | – | – | –
COC(=O)[C@H](C)CC(=O)C[C@@H](C)[C@]1(C)CC[C@@]2(C)C3=CC[C@H]4C(C)(C)[C@H](O)CC[C@]4(C)[C@@H]3CC=C21 | > 50 µM | > 50 µM | > 50 µM | > 50 µM | – | – | – | – | – | –
C/C(=C/CC[C@@H](C)[C@H]1CC[C@@]2(C)C3=CC[C@H]4C(C)(C)C(=O)CC[C@]4(C)[C@@H]3CC[C@]12C)C(=O)O | > 50 µM | > 50 µM | > 50 µM | 24 µM | – | – | – | – | – | –
C[C@@H]1C[C@@]2(C[C@@H](C)[C@@]3(CC[C@@]4(C)[C@H]5CC[C@H]6C(C)(C)[C@H](O)CC[C@@]67C[C@]57CC[C@@]43C)O2)OC1=O | 16 µM | 25.2 µM | > 50 µM | 21.1 µM | – | – | – | – | – | –
C[C@@H]1C[C@]2(C[C@@H](C)[C@@]3(CC[C@]4(C)[C@]3(C)CC[C@@]35O[C@@]43[C@@H](OC(=O)Cc3ccccc3)C[C@H]3C(C)(C)C(=O)CC[C@@]35C)O2)OC1=O | > 50 µM | > 50 µM | > 50 µM | > 50 µM | – | – | – | – | – | –
C[C@@H]1C[C@]2(C[C@@H](C)[C@@]3(CC[C@@]4(C)C(=O)[C@@]5(CC[C@@]43C)[C@@H](O)C[C@H]3C(C)(C)C(=O)CC[C@@]35C)O2)OC1=O | 12.3 µM | 10.1 µM | 8.2 µM | 15.4 µM | – | – | – | – | – | –
C[C@@H]1C[C@]2(C[C@@H](C)[C@@]3(CC[C@@]4(C)C5=CC[C@H]6C(C)(C)C(=O)CC[C@]6(C)[C@@H]5CC[C@@]43C)O2)OC1=O | 13.5 µM | 20.7 µM | 15.5 µM | 14.1 µM | – | – | – | – | – | –
